What was measured:
[1] = folding enthalpy; higher = less favourable; fluorescence melt of hairpins on a sequencing array, two-state fit; conditions: sodium 0.088 M
Method in brief: (§1)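 Folding enthalpy and melting temperature were estimated with bootstrapped two-state fits and combined across four replicates by inverse-variance weighting, with fitted temperatures raised by 9.35 °C to match UV melts. The data were Cy3 fluorescence of library hairpins, with annealed Cy3 and quencher oligos, on a sequenced MiSeq flow cell in 50 mM Na-HEPES pH 8.0, 25 mM NaCl, imaged in 2.5 °C steps up to 60 °C and normalised to pre-quench Cy3 and control constructs.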

[2] = melting temperature; fluorescence melt of hairpins on a sequencing array, two-state fit, raised by 9.35 °C to match UV melts; conditions: sodium 0.088 M
Method in brief: as §1

| Sequence | folding enthalpy [1] [kcal/mol] | Tm [2] [°C] |
| --- | --- | --- |
| GACCCCGAAAGGGGCGTC ((((((....)))..))) | -11.7 | 61.4 |
| GACCCCGAAAGGGGTGTC ((((((....)))..))) | -9.59 | 60.6 |
| GACCCCGGAAACGGGGCC (.(((((....))))).) | -12.9 | 53.6 |
| GACCCGACGAAAGTCGTC (((..(((....)))))) | -6.62 | 25.9 |
| GACCCGCGAAAGCGGTC (((.(((....)))))) | -10 | 52.1 |
| GACCCTGGAAACAAGGTC ((((.((....)).)))) | -27.1 | 35.3 |
| GACCCTGGAAACAGGGCC (.(((((....))))).) | -17.2 | 47.2 |
| GACCGCCGAAAGGCAGTC (((.(((....))).))) | -20.9 | 54.3 |
| GACCGCGAAAGCGAGGTC ((((((....)))..))) | -19.2 | 56.6 |
| GACCGCGAAAGCGCCGTC ((((((....)))..))) | -14.1 | 36.6 |
| GACCGCGAAAGCGTAGTC ((((((....)))..))) | -14.6 | 46.5 |
| GACCGCGAAAGCGTGGTC ((((((....)))..))) | -18.6 | 50.9 |
| GACCGCGGAAACACGGCC (.(((.(....).))).) | -22.2 | 37 |
| GACCGCGGAAACGCGACC (..((((....))))..) | -7.67 | 28.9 |
| GACCGCGGAAACGCGATC ((.((((....)))).)) | -14.8 | 50.7 |
| GACCGGCGAAAGCCTGTC (((.(((....))).))) | -22.3 | 49.6 |
| GACCGGGGAAACTCGGTC (((((.(....).))))) | -50.3 | 56.3 |
| GACCGTGAAAACGGTC ((((((....)))))) | -41.1 | 68.1 |
| GACCGTGCGAAAGCAGTC (((..(((....)))))) | -11.4 | 29.6 |
| GACCGTGGAAACACGACC (..((((....))))..) | -10.8 | 28 |
| GACCTACGAAAGTAAGTC (((.(((....))).))) | -23.1 | 38 |
| GACCTACGAAAGTACGTC (((.(((....))).))) | -24.6 | 36.2 |
| GACCTAGGAAACTAGGCC (.(((((....))))).) | -19.3 | 39.5 |

| Sequence | folding enthalpy [1] [kcal/mol] | Tm [2] [°C] |
| --- | --- | --- |
| GACCTCACGAAAGTGGTC (((..(((....)))))) | -20.7 | 37.4 |
| GACCTCCGAAAGGAAGTC (((.(((....))).))) | -26.1 | 44.7 |
| GACCTCGGAAACGAGGCC (.(((((....))))).) | -13 | 55.4 |
| GACCTGCGAAAGCACGTC (((.(((....))).))) | -25.4 | 42.8 |
| GACCTGGGAAACTGGGTC ((((..(....)..)))) | -25 | 44.4 |
| GACCTTGAAAAAGGTC ((((((....)))))) | -33.4 | 56.8 |
| GACCTTGGAAACAAGGTC (((((((....))))))) | -40.6 | 63 |
| GACCTTGGAAACAGGGTC ((((.((....)).)))) | -31.5 | 47 |
| GACGAAGGAAACTTTGTC (((.(((....))).))) | -28.3 | 41.6 |
| GACGACGAAAGTCAAGTC ((((((....)))..))) | -23.8 | 45.9 |
| GACGACGAAAGTCGGGTC ((((((....)))..))) | -12.8 | 64.1 |
| GACGACGGAAACGTCGCC (.(((((....))))).) | -12.2 | 53.1 |
| GACGAGAAATCGTC (((((....))))) | -28.1 | 51.2 |
| GACGAGCGAAAGCTGTC (((.(((....)))))) | -32.3 | 53 |
| GACGAGGGAAACCTCGCC (.(((((....))))).) | -14.3 | 52.3 |
| GACGAGGGAAACTTCGTC (((((.(....).))))) | -40.8 | 49 |
| GACGATGGAAACGTTGTC (((.(.(....).).))) | -22.2 | 34 |
| GACGCAGGAAACCGCGTC (((((.(....).))))) | -37.3 | 56.9 |
| GACGCAGGAAACTGCGCC (.(((((....))))).) | -13.5 | 50.2 |
| GACGCCACGAAAGTGGTC (((..(((....)))))) | -8.49 | 32.1 |
| GACGCCGAAAGGCCCGTC ((((((....)))..))) | -13.9 | 37 |
| GACGCCGAAAGGCCGGTC ((((((....)))..))) | -15 | 42.6 |
| GACGCCGAAAGGCTGTC ((((((....))).))) | -18.4 | 56.9 |

| Sequence | folding enthalpy [1] [kcal/mol] | Tm [2] [°C] |
| --- | --- | --- |
| GACGCCGCGAAAGCGGTC (((..(((....)))))) | -6.05 | 34.8 |
| GACGCCGGAAACGACGTC ((((.((....)).)))) | -44.8 | 57.5 |
| GACGCGGGAAACCACGCC (.((.((....)).)).) | -12.4 | 34.6 |
| GACGCGGGAAACCACGTC ((((.((....)).)))) | -40.9 | 52.1 |
| GACGCGGGAAACCGCATC ((.((((....)))).)) | -13.4 | 40.1 |
| GACGCGGGAAACTGCGTC (((((.(....).))))) | -35.2 | 64 |
| GACGCTACGAAAGTAGTC (((..(((....)))))) | -13.2 | 35.9 |
| GACGCTCCGAAAGGAGTC (((..(((....)))))) | -9.32 | 34.5 |
| GACGGACCGAAAGGTGTC (((..(((....)))))) | -17.9 | 41.3 |
| GACGGAGAAATCCGTC ((((((....)))))) | -38.5 | 59.1 |
| GACGGAGGAAACTCCGCC (.(((((....))))).) | -14.9 | 48.2 |
| GACGGCACGAAAGTGGTC (((..(((....)))))) | -14.6 | 34.5 |
| GACGGCCCGAAAGGGGTC (((..(((....)))))) | -8.8 | 44.1 |
| GACGGCCGAAAGGCGGTC (((.(((....))).))) | -25.1 | 67.9 |
| GACGGCCGAAAGGCTGTC (((.(((....))).))) | -28.1 | 68.8 |
| GACGGCGAAAGCCAGGTC ((((((....)))..))) | -16.5 | 46.6 |
| GACGGCGAAAGCCCGGTC ((((((....)))..))) | -13.2 | 48.1 |
| GACGGCGAAAGCCTGTC ((((((....))).))) | -15.6 | 58.6 |
| GACGGCGAAAGCCTTGTC ((((((....)))..))) | -12.3 | 43.9 |
| GACGGCGCGAAAGCGGTC (((..(((....)))))) | -9.91 | 48.2 |
| GACGGCGGAAACACCGTC (((((.(....).))))) | -42.4 | 54 |
| GACGGCGGAAACGCCATC ((.((((....)))).)) | -13.2 | 41.1 |
| GACGGCGGAAACGCCGCC (.(((((....))))).) | -8.56 | 54.9 |

| Sequence | folding enthalpy [1] [kcal/mol] | Tm [2] [°C] |
| --- | --- | --- |
| GACGGGGCGAAAGCCGTC (((..(((....)))))) | -15.6 | 55.2 |
| GACGGTGCGAAAGCAGTC (((..(((....)))))) | -16.9 | 39.9 |
| GACGTAGGAAACTACGTC (((((((....))))))) | -44 | 63.3 |
| GACGTAGGAAACTGCGTC ((((.((....)).)))) | -45.2 | 51.5 |
| GACGTCGGAAACGACACC (..((((....))))..) | -10.5 | 29.3 |
| GACGTCGGAAACGACGCC (.(((((....))))).) | -11.6 | 50.7 |
| GACGTGAAAACGTC (((((....))))) | -32.7 | 61.8 |
| GACGTGGAAACACGTC ((((((....)))))) | -33.4 | 67.6 |
| GACGTGGGAAACCACGCC (.(((((....))))).) | -14 | 48.6 |
| GACGTTGGAAACAACGTC (((((((....))))))) | -39.1 | 68 |
| GACGTTGGAAACAGCGTC ((((.((....)).)))) | -39.6 | 52.1 |
| GACGTTGGAAACAGTGTC (((..((....))..))) | -14.1 | 31.2 |
| GACTACACGAAAGTGGTC (((..(((....)))))) | -14.2 | 40 |
| GACTACGAAAGTAAAGTC ((((((....)))..))) | -23.3 | 36.5 |
| GACTACGAAAGTAAGGTC ((((((....)))..))) | -21.4 | 32.7 |
| GACTACGAAAGTAGGTC ((((((....))).))) | -17.5 | 48.7 |
| GACTACGAAAGTAGTC ((((((....)))))) | -28.4 | 66.5 |
| GACTACGGAAACGTAGCC (.(((((....))))).) | -14.1 | 44.5 |
| GACTAGACGAAAGTCGTC (((..(((....)))))) | -13 | 38.9 |
| GACTAGGCGAAAGCCGTC (((..(((....)))))) | -8.71 | 50.4 |
| GACTAGGGAAACCTAGTC (((((((....))))))) | -42.5 | 56.9 |
| GACTATGGAAACATAGTC (((((((....))))))) | -46.8 | 54.5 |
